Source: PubChem
Beta cell apopt: inhibitors of cytokine-induced beta cell apoptosis, primary screen, luminescence; INS-1E cytokine-induced death, ATP luminescence, 48 h; percent of positive-control rescue, neutral wells zero; 300,000 tested, 0.8% active; protection from apoptosis, % (no concentration beside the values);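 active = Every replicate reaches about 75%, or at least half do and their mean reaches it too, limit read from the data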;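 also: 0% = cytokine-treated negative control wells and 100% = positive control rescue; higher means more ATP so stronger rescue from cytokine killing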
SKKanGAS inh: S. pyogenes SKKanGAS growth inhibitors in kanamycin, primary screen, streptokinase expression inhibitor project, SKKanGAS strain, BacTiter-Glo luminescence; 6 h; inhibition, % at 7.5 µM; 300,000 tested, 1.3% active; AID 1662, 2009;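 active = mean replicate score, as percent of positive control median, at least 50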;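 also: strain carries kanamycin resistance gene driven by streptokinase promoter and grows in 40 µg/ml kanamycin; loss of luminescence reflects streptokinase promoter inhibition or plain growth inhibition; 0% = median of DMSO wells and 100% = positive control at its reference dose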
CSC inhib: cancer stem cell viability inhibitors, primary screen, luminescence; cancer stem cell-like cells viability; inhibition, % at 7.5 µM; 300,000 tested, 1.1% active; AID 2717, 2010; in the data active = inhibition above about 75%; tested in HMLE shEcad cells
T cruzi inh: inhibitors of intracellular T. cruzi growth, primary screen, luminescence, NIH3T3 host cells | T. cruzi beta-gal in NIH3T3, 90 h | inhibition, % (concentration not given with the values) | 300,000 tested, 1.4% active | AID 1885, 2009;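 active = mean inhibition across valid replicates above about 55%, limit read from the data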;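 also: signal also drops with host cell toxicity which is not excluded here; 0% = plate median of DMSO wells and 100% = zero luminescence signal; higher percent means less beta-gal luminescence so fewer parasites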
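compound dosing = single 50 nL compound addition per well in DMSO | material = NIH/3T3 host cells with β-galactosidase reporter T. cruzi | input = 5,000 host fibroblasts per well | timing = ≥90 h infection period, 3 h prior cell attachment | read-out basis = percent inhibition of parasite-derived β-gal signal | detection = GalScreen β-gal luminescence, detergent lysis, 60 min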
Mdm2 MdmX PPI: inhibitors of human Mdm2-MdmX association, primary screen, cell-based, luminescence, split luciferase, SaOS-2, uHTS | SaOS-2 split-luciferase Mdm2/MdmX complementation | inhibition, % at 8 µM | 330,000 tested, 3% active;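 active = inhibition of at least 50% at 8 µM in the primary screen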
Target sequence (O15151 whole entry, looked up): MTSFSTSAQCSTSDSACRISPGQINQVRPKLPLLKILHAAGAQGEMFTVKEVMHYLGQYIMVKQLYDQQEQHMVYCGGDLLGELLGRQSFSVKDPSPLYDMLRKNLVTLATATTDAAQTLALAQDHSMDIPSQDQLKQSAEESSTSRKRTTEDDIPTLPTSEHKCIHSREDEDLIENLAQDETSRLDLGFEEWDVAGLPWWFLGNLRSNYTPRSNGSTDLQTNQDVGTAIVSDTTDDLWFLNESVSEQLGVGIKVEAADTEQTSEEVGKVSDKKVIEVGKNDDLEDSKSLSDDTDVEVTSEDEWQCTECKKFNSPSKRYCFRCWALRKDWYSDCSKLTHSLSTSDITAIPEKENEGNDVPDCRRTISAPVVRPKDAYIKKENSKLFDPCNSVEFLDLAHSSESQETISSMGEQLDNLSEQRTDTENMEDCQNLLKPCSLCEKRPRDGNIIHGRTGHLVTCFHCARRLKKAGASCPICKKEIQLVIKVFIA
Target sequence (Q00987 whole entry, looked up): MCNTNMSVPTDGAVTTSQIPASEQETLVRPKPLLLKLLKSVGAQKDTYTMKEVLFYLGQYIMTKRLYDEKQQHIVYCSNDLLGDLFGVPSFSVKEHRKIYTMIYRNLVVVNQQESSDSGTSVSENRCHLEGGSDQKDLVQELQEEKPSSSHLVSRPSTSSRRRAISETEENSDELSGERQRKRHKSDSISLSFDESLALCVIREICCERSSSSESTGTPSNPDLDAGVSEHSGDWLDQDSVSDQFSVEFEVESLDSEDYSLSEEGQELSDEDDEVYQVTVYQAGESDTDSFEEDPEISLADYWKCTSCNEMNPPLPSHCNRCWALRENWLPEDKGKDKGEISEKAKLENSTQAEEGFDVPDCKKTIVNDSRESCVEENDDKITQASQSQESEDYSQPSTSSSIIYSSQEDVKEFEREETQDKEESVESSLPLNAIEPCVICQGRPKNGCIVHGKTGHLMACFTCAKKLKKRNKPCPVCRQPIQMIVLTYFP
Lmaj promast: Leishmania major promastigote growth inhibition, primary screen; Leishmania major promastigotes, resazurin fluorescence viability; 200,000 tested, 9% active; AID 1063, 2008; inhibition, % at 10 µM; in the data active = inhibition above about 50%;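 also: promastigotes grown with compound for 44 hours at 28 °C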
Numbers without * were called inactive; / = no result shown. Compounds with a hit are over-represented: about 9.4% of the library has one in this group of screens.

SMILES	Beta cell apopt	SKKanGAS inh	CSC inhib	T cruzi inh	Mdm2 MdmX PPI	Lmaj promast
CN(C)CCCN(C(=O)c1sc2ccccc2c1Cl)c1nc2ccc(F)cc2s1	-1.0	5.8	3.7	43.3	-16.3	71.7*
CCn1c(=O)c2cc(C(=O)NC(C)C)sc2c2ccccc21	1.8	8.3	0.1	-4.1	36.1	/
O=C(NCC1CCCO1)NC12CC3CC(CC(C3)C1)C2 (stereo not given)	1.6	-6.2	-11.2	-14.9	4.5	-10.1
OCCN(CCO)c1ccc2ccccc2c1	-11.9	0.7	-15.3	-7.3	30.0	6.5
COc1ccccc1NS(=O)(=O)c1ccc(C)c(NC(=O)NC2CCCCC2)c1	2.5	-15.4	5.3	10.1	-22.9	100.2*
COc1ccc(NC(=O)c2cc(OC)c(OC)c(OC)c2)cc1S(=O)(=O)N1CCCCC1	5.1	-3.1	-0.5	-0.8	41.4	15.4
Brc1cc2c(cc1/C=N/Nc1nc(N3CCCC3)nc(N3CCOCC3)n1)OCO2	6.2	3.4	-3.1	15.2	-16.8	6.9
COc1ccccc1NS(=O)(=O)c1cc(NC(=O)CNC(=O)c2ccccc2)ccc1C	-3.7	4.5	-20.3	-0.9	15.4	63.9*
COc1cccc(CNC(=O)CCN2C(=O)[C@@H]3Cc4ccccc4CN3C2=O)c1	-4.3	-2.5	-9.5	16.2	-12.1	/
CCCn1c(=O)c(C(=O)Nc2ncccc2C)c(O)c2ccccc21	-0.1	54.6*	/	-14.6	24.0	3.9
CN(c1ccccc1)S(=O)(=O)c1ccc(C(=O)N2CCc3ccccc3C2)cc1	0.8	0.0	-6.9	19.2	0.7	96.3*
Cc1ccc(N=Nc2c(O)ccc3n[nH]nc23)cc1	98.5*	6.0	7.6	1.6	/	/
O=S(=O)(c1ccc(N2CCN(Cc3ccc4c(c3)OCO4)CC2)nc1)N1CCOCC1	-2.1	-6.6	-2.4	14.3	3.4	93.5*
Cc1ccc(-c2nc3ncccc3o2)cc1NC(=O)c1ccco1	7.3	-3.8	-10.7	-6.7	27.9	99.2*
Cc1cc(C(=O)N(C)CC2CCCN(CCc3ccc(F)cc3)C2)c(C)o1 (stereo not given)	6.2	-1.0	12.7	55.5*	9.3	/
COc1ccc2ccccc2c1/C=N\NC(=O)c1cccnc1	/	-2.5	-10.7	-5.4	26.9	/
CN(/N=C/c1ccncc1)C1=NCCN1	-5.7	4.5	-2.8	2.6	24.8	/
O=C(CCc1ccccc1)Nc1nnc(-c2ccc3c(c2)CCCC3)o1	-8.5	85.2*	9.6	-4.8	12.8	11.8
O=C1N/C(=C/c2ccc(N3CCOCC3)o2)C(=O)N1c1cccc(Cl)c1	33.3	8.4	67.1	8.6	22.5	2.5
CC(C)(C)NC(=O)c1cccc(NC(=O)CSc2ccccc2)c1	-1.4	-4.7	/	2.2	15.6	77.5*
CCCn1c(SCC#N)nc2c(c1=O)C1(CCCC1)Cc1ccccc1-2	8.7	13.4	127.0*	22.6	-19.2	14.8
COc1ccc(C2=NOC(Cn3c(Cc4ccc(Cl)cc4)nc4c3c(=O)n(C)c(=O)n4C)C2)cc1 (stereo not given)	-1.0	9.7	-34.3	25.8	1.9	63.9*
COc1cc(OC)nc(NC(=O)NS(=O)(=O)c2ccc(F)cc2)n1	-2.2	8.8	4.8	-0.8	20.9	1.8
Cc1cc(OCC(=O)N2CCOCC2)c(C(C)C)cc1Cl	-4.9	-3.8	10.8	-0.4	22.0	80.4*
CC(C)C[C@H](NC(=O)N1CCn2c1nc1ccccc12)C(=O)NCc1ccc2c(c1)OCO2	-8.3	0.6	-1.3	3.6	31.4	/
CCOc1ccccc1N1CCN(Cc2c(C)n(C)n(-c3ccccc3)c2=O)CC1	0.6	-2.1	-5.7	-4.3	-14.9	-8.5
Cc1ccc(C(=O)C[n+]2cccc3cc(C)ccc32)cc1	5.9	-1.7	-4.1	58.1*	11.2	18.9
CCCc1cc(NC(=O)CCl)n(-c2ccccc2)n1	0.8	-4.7	-8.2	-1.9	39.7	51.2*
